The source made the active and inactive calls. The calls are words filed in the database; no cut-off is given here.
What was measured:
[1] = tested on: MDA-MB-231; test: Induction of cell death in human MDA-MB-231 cells at 1 uM after 48 hrs by trypan blue assay; assay type: functional
Method in brief: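 MDA-MB-231 breast cancer cells exposed to compound for 48 hours. Viability scored by trypan blue exclusion. Read-out is percentage of cells dead.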

[2] = tested on: MDA-MB-231; test: Induction of poly(ADP-ribose) polymerase cleavage in human MDA-MB-231 cells within 24 hrs by Western blot analysis; assay type: functional, cell-based
Method in brief: (§1)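 MDA-MB-231 breast cancer cells exposed to a range of concentrations for 24 hours; lysate proteins probed by Western blot with specific antibodies against cIAP-1, caspase-8, and pro- and cleaved PARP.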

[3] = tested on: MDA-MB-231; test: Induction of degradation of cIAP1 in human MDA-MB-231 cells upto 100 nM after 24 hrs by Western blot analysis; assay type: functional, cell-based; method in brief: as §1
[4] = tested on: MDA-MB-231; test: Induction of cell death in human MDA-MB-231 cells after 48 hrs by trypan blue assay; assay type: functional, cell-based
Method in brief: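 MDA-MB-231 breast cancer cells exposed to a range of compound concentrations for 48 hours; viability scored by trypan blue exclusion; percent dead cells reported.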

[5] = tested on: MDA-MB-231; test: Induction of caspase 8 processing in human MDA-MB-231 cells within 24 hrs by Western blot analysis; assay type: functional, cell-based; method in brief: as §1
[6] = tested on: MDA-MB-231; test: Induction of degradation of cIAP1 in human MDA-MB-231 cells after 24 hrs by Western blot analysis; assay type: functional, cell-based; method in brief: as §1
[7] = tested on: MDA-MB-231; test: Growth inhibition of human MDA-MB-231 cells after 4 days by WST8 assay; settings: MDA-MB-231, 96 h

Structure (SMILES) | Activity [1] [%] | Activity [2] | Activity [3] | Activity [4] | Activity [5] | Activity [6] | IC50 [7] [µM]
CN[C@@H](C)C(=O)N[C@H]1Cc2ccccc2[C@H]2CC[C@@H](C(=O)N[C@@H]3CCCc4ccccc43)N2C1=O | 75 | Dose-dependent effect | Active | Dose-dependent effect | Dose-dependent effect | Active | 
CN[C@@H](C)C(=O)N[C@H]1Cc2ccccc2[C@H]2CC[C@@H](C(=O)NC(c3ccccc3)c3ccccc3)N2C1=O |  |  |  | Dose-dependent effect |  | Active | 
CN[C@@H](C)C(=O)N[C@H]1Cc2ccccc2[C@H]2CCC[C@@H](C(=O)NC(c3ccccc3)c3ccccc3)N2C1=O | <20 |  |  | Dose-dependent effect |  | Active | 1.37

From ChEMBL document CHEMBL1140231, “Design, synthesis, and evaluation of tricyclic, conformationally constrained small-molecule mimetics of second mitochondria-derived activator of caspases” (J Med Chem, 2008)
